This is a sample that favours compounds with a hit; in the whole collection about 2.2% have one here.
Env fusion inh = inhibitors of HIV Env-mediated cell fusion. HeLa-JRFL Env/CEM21 cell fusion, luciferase. inhibition, % at 12.3 µM. 360,000 compounds, 1.1% hits. AID 651610;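 active = mean replicate inhibition score of at least 50 and every replicate individually at or above 50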;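 note: 0% = plate neutral controls and 100% = maraviroc near 300 nM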
V-ATPase pH = alters yeast V-ATPase proton transport; S. cerevisiae, pHLuorin cytosolic pH fluorescence; response, % at 10 µM; 350,000 compounds, 0.37% hits; AID 504577; in the data active = response mostly above about 7.3%, no sharp cut-off; inactive = mostly below about 5.4%; note: actives read high
GalR3 antagonist = blocks the human galanin receptor 3 | 360,000 compounds, 0.44% hits | AID 651719 | HEK293 GalR3-CNG cAMP membrane potential fluorescence; galR3 body fused to GalR1 C-terminus | inhibition, % at 3 µM | O60755;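 active = inhibition above the screen-wide average plus 3 SD, cut at about 13% in these data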;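 note: forskolin and galanin both at EC90 stimulate the cells; cAMP rise reported by CNG channel membrane potential dye signal; 0% = forskolin plus galanin with DMSO and 100% = forskolin alone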
Target sequence (O60755 1-299 limits assumed): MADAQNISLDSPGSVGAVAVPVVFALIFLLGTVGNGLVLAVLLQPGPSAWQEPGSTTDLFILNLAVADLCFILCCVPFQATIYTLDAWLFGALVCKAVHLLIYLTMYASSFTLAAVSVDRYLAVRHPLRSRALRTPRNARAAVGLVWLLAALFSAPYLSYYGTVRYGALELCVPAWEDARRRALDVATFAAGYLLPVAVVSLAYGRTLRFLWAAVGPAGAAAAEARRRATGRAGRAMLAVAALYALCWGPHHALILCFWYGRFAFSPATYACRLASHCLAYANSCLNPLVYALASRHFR
NR2E3 ag-1 = activates human NR2E3 receptor; Q9Y5X4; CHO-S Gal4-NCOR/VP16-NR2E3 two-hybrid, luciferase; inhibition of corepressor binding, % at 3.98 µM; 360,000 compounds, 0.35% hits;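 active = inhibition above the mean of all tested compounds plus 3 SD, cut at about 70% in these data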;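 note: 0% = DMSO with NR2E3 transfected cells and 100% = cells lacking NR2E3 construct; higher means lower luciferase signal from less NR2E3 corepressor binding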
Target sequence (Q9Y5X4 whole entry, looked up, the tested form may be a part): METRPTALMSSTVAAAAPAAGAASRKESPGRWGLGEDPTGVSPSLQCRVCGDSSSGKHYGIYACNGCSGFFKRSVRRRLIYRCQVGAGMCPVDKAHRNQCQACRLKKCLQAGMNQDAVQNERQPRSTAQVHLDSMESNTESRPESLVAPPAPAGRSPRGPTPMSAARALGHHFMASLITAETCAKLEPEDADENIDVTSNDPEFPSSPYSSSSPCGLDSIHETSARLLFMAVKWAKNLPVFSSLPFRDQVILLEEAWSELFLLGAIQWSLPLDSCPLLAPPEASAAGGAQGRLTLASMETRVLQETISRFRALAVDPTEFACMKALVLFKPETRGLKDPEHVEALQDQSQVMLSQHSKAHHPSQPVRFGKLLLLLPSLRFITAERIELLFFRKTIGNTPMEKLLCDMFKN
GAA850 FXN act = increases GAA850 frataxin promoter reporter activity; 360,000 compounds, 0.56% hits; activation, % at 6 µM; HEK293 lucGAA850 FXN promoter luciferase reporter, 24 h; percent of 10 µM SAHA response;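 active = activation above the average of all compounds screened plus 3 SD, cutoff fixed separately per campaign, cut at about 7.5% in these data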;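 note: 0% = DMSO wells and 100% = 10 µM SAHA wells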
NR2E3 ag-2 = agonists of human nuclear receptor NR2E3; 320,000 compounds, 0.12% hits; inhibition of corepressor binding, % at 4.78 µM; AID 2300; Q9Y5X4; GST-NR2E3/biotin-RetCOR TR-FRET, 1536-well;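 active = percent inhibition above the cutoff of mean plus 3 SD of all tested compounds, set per screening campaign, cut at about 20% in these data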;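 note: 0% = DMSO wells and 100% = biotin wells as full block of FRET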
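System: GST-tagged NR2E3 plus biotinylated RetCOR corepressor; Buffer or medium: pH 7.5 Tris-based buffer; Probe or stimulus: RetCOR corepressor, biotinylated, 7 nM; Doses: compound at 4.8 µM, single dose; Schedule: 5 h incubation at 4 °C; Technique: time-resolved FRET; Evaluation: percent inhibition of TR-FRET ratio; Replication: one well per compound, singlicate testing.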
GalR3 conf = confirmation of human galanin receptor 3 antagonists; inhibition, % at 3 µM; shares compounds with GalR3 antagonist; AID 652245; 1,600 compounds, 59% hits; HEK293 GalR3 CNG cAMP biosensor, membrane potential fluorescence; galR3 fused to GalR1 carboxy tail; challenged with forskolin and galanin at EC90;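 active = inhibition above the primary screen's cutoff, the mean inhibition of all screened compounds plus 3 SD, cut at about 13% in these data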;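 note: 0% = forskolin plus galanin and 100% = forskolin alone with DMSO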
CNG parental = counter-screen for GalR3 antagonists: nonspecific agonists in parental HEK-CNG cells; shares compounds with GalR3 antagonist; HEK293-CNG parental cells, cAMP membrane potential fluorescence; normalised: DMSO wells 0%, forskolin wells 100%; activation, % at 3 µM; 1,600 compounds, 10% hits; AID 652268; in the data active = activation above about 1.3%
Starred values were filed as active, the others as inactive; [ ] = dose if it differs, or a comment.

What do the screens show for `CCn1cc([N+](=O)[O-])c(C(=O)N2N=C(c3ccc(Cl)c(Cl)c3)CC2c2ccccc2O)n1` (stereo not given)?
Env fusion inh: 4.6; V-ATPase pH: -1.2; GalR3 antagonist: 14.7*; NR2E3 ag-1: -24.3; GAA850 FXN act: 3.7; NR2E3 ag-2: 3.3; GalR3 conf: 19.6*; CNG parental: 0.2

What do the screens show for `COc1ccccc1-c1cc(C(F)(F)F)nc(S(=O)(=O)CCCC(=O)Nc2cccnc2Cl)n1`?
Env fusion inh: -4.6; V-ATPase pH: 2.3; GalR3 antagonist: 21.6*; NR2E3 ag-1: 2.7; GAA850 FXN act: 2.7; GalR3 conf: 22.4*; CNG parental: 0.5

Results for COc1cccc(NC(=S)N(CCCN2CCN(C)CC2)Cc2ccco2)c1 ?
Env fusion inh: -5.8; V-ATPase pH: 1.3; GalR3 antagonist: 6.6; NR2E3 ag-1: -7.6; GAA850 FXN act: 0.3; NR2E3 ag-2: 1.6

Results for COc1ccc(C(=O)C(CN2CCOCC2)c2ccccc2)cc1F (stereo not given) ?
V-ATPase pH: 0.2; GalR3 antagonist: 27.7*; NR2E3 ag-1: -5.0; GAA850 FXN act: -7.5; GalR3 conf: 1.4; CNG parental: 0.1

How did COC(=O)C1=C[C@@H](C(=O)OC)[C@@H]2C3=C(C(=O)[C@@]2(C)NC(=O)c2ccccc2)[C@H](c2ccccc2)n2c(=O)n(-c4ccccc4)c(=O)n2[C@@H]3C1 do in these assays?
NR2E3 ag-2: -0.7

How did Cc1ccc(C2CN(C)C3(C(=O)Nc4ccccc43)C23COc2ccccc2C3=O)cc1 (stereo not given) do in these assays?
Env fusion inh: inconclusive; V-ATPase pH: 4.4; GalR3 antagonist: -0.7; NR2E3 ag-1: 6.8; GAA850 FXN act: 0.5; NR2E3 ag-2: -1.9

Results for CC(C)C(=O)NC(c1cccc([N+](=O)[O-])c1)c1c(O)ccc2ccccc12 (stereo not given) ?
Env fusion inh: -11.7; V-ATPase pH: -1.2; GalR3 antagonist: 16.4*; NR2E3 ag-1: -59.2; GAA850 FXN act: 3.4; NR2E3 ag-2: 2.0; GalR3 conf: -4.7; CNG parental: 0.6

Results for N#Cc1c([N+](=O)[O-])cc([N+](=O)[O-])cc1S(=O)(=O)Cc1ccccc1 ?
V-ATPase pH: -0.8; GalR3 antagonist: 63.7*; NR2E3 ag-1: 9.6; GAA850 FXN act: -10.9; NR2E3 ag-2: 8.4; GalR3 conf: 25.4*; CNG parental: -0.6

What do the screens show for `C[C@H](NC(=O)C[C@@H]1C=C[C@@H](NC(=O)Nc2ccc3c(c2)OCO3)[C@H](CO)O1)c1ccccc1`?
Env fusion inh: 9.7[16.7 µM]

How did C[C@@H]1CN([C@H](C)CO)C(=O)c2cc(C#CC3(O)CCCC3)cnc2O[C@H]1CN(C)C(=O)C1CC1 do in these assays?
Env fusion inh: -6.7[16.7 µM]

Results for COc1ccc(-c2nc(C#N)c(NCc3ccc(C)cc3)o2)cc1OC ?
V-ATPase pH: -3.2; GalR3 antagonist: 22.6*; NR2E3 ag-1: -44.8; GAA850 FXN act: 6.8; NR2E3 ag-2: 0.7; GalR3 conf: 20.3*; CNG parental: 0.4

What do the screens show for `O=C(Cc1ccccn1)N[C@@H]1CC[C@@H](CCn2cc(-c3ccccc3)nn2)O[C@@H]1CO`?
Env fusion inh: 2.9[16.7 µM]

What do the screens show for `Oc1c(Br)cc(Br)cc1C=NCc1ccccc1`?
Env fusion inh: 9.1; V-ATPase pH: -8.9; NR2E3 ag-1: -0.3; GAA850 FXN act: -0.5; NR2E3 ag-2: -2.3; GalR3 conf: 2.0; CNG parental: 0.6

What do the screens show for `COc1ccccc1NC(=O)CSC1=NC(=O)C(Cc2ccccc2)C(=O)N1` (stereo not given)?
Env fusion inh: 2.3; V-ATPase pH: 2.2; GalR3 antagonist: 13.5*; NR2E3 ag-1: -23.3; GAA850 FXN act: -1.4; NR2E3 ag-2: 1.4; GalR3 conf: -3.2; CNG parental: 0.1

Results for CC(C)(C)c1ccc(-c2cn(-c3ccc(Br)cc3)c3[n+]2CCCS3)cc1 ?
Env fusion inh: inconclusive; V-ATPase pH: -2.5; GalR3 antagonist: 24.9*; NR2E3 ag-1: -1.9; GAA850 FXN act: -5.7; GalR3 conf: 59.8*; CNG parental: 1.7*

What do the screens show for `O=C(COc1ccc(C(=O)c2ccccc2)cc1)Nc1cccnc1`?
Env fusion inh: 11.3; V-ATPase pH: -0.6; GalR3 antagonist: 97.4*; NR2E3 ag-1: -18.5; GAA850 FXN act: -4.2; NR2E3 ag-2: -3.4; GalR3 conf: 108.1*; CNG parental: -0.4

What do the screens show for `CC(C)Oc1cccc(C(=O)C2CCCN(Cc3cnc(N4CCOCC4)s3)C2)c1` (stereo not given)?
Env fusion inh: 16.2; V-ATPase pH: -0.9; GalR3 antagonist: 40.0*; NR2E3 ag-1: 3.1; GAA850 FXN act: 0.3; NR2E3 ag-2: 4.2; GalR3 conf: 29.8*; CNG parental: -0.2

What do the screens show for `Cn1c(SCC(=O)NC2CC2)nnc1-c1cccs1`?
Env fusion inh: 18.0; V-ATPase pH: -1.4; GalR3 antagonist: 13.8*; NR2E3 ag-1: -9.6; GAA850 FXN act: 1.2; NR2E3 ag-2: 0.8; GalR3 conf: 6.6; CNG parental: 0.1

Results for CCCCC[C@@H](/C=C/C1C(=O)C=C[C@H]1C/C=C\CCCC(=O)O)OC(C)=O (stereo not given in full) ?
Env fusion inh: -8.0; V-ATPase pH: 0.1; GalR3 antagonist: 99.9*; NR2E3 ag-1: -4.0; GAA850 FXN act: 5.9; GalR3 conf: 98.5*; CNG parental: 0.1

Results for COc1ccc(NC(=O)Nc2cccc3c2O[C@H](CN(C)C(=O)Nc2cccc4ccccc24)[C@H](C)CN([C@@H](C)CO)C3=O)cc1 ?
Env fusion inh: -6.2[16.7 µM]

What do the screens show for `C[C@H]1CN([C@@H](C)CO)C(=O)Cc2cc(NC(=O)Cn3cnnn3)ccc2O[C@@H]1CN(C)Cc1ccc2c(c1)OCO2`?
Env fusion inh: 6.2[16.7 µM]

How did C[C@@H]1CN([C@@H](C)CO)C(=O)CCCn2nncc2CO[C@H]1CN(C)S(=O)(=O)c1ccc(-c2ccccc2)cc1 do in these assays?
Env fusion inh: -14.0; V-ATPase pH: -1.0; GalR3 antagonist: 13.0*; NR2E3 ag-1: -21.6; GAA850 FXN act: -1.0; GalR3 conf: 45.4*; CNG parental: 0.1

How did CCCOC(=O)CCCC[C@H]1SC[C@@H](NC(=O)OC)[C@H]1NC(=O)OC do in these assays?
Env fusion inh: -15.7; V-ATPase pH: -1.2; GalR3 antagonist: 13.9*; NR2E3 ag-1: 6.0; GAA850 FXN act: 0.7; NR2E3 ag-2: 4.7; GalR3 conf: 4.8; CNG parental: 0.3

Screening data from PubChem.
